Glyco luc inh: blocks N-linked glycosylation in D54 reporter cells | D54 ERlucT glycosylation luciferase reporter, 24 h; percent of 100 nM tunicamycin response | reporter increase, % at 12.5 µM | actives 0.23% (n = 360,000) | AID 588692;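 active = mean luciferase reporter signal, scaled so untreated is 0 and the glycosylation-blocking control 100, at or above a set limit in every replicate; inconclusive = mean reaches the limit but not every replicate does; inactive = mean below the limit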;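 also: luciferase carries N-glycosylation sites so blocking glycosylation raises the light; 0% = median of neutral control wells and 100% = median of 100 nM tunicamycin wells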
HSF-1 act: increases HSF-1 driven luciferase reporter signal; activation, % at 9 µM; NIH3T3-HGL HSF-1 luciferase reporter, MG132, 8 h; 100% = twice DMSO control signal; actives 1.7% (n = 300,000);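 active = mean replicate activation of at least 50% with a set share of replicates each reaching 50%; inconclusive = only one of those two conditions met; inactive = mean below 50% and too few replicates reaching it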;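 also: 0% = median of the neutral control wells and 100% = twice that signal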
PfHsp90 yeast 2: growth inhibition of yeast expressing Plasmodium Hsp90; actives 0.32% (n = 310,000); S. cerevisiae expressing PfHsp90, BacTiter-Glo ATP, 48 h; yeast lacking PDR1 and PDR3 efflux regulators; inhibition, % at 9.4 µM; AID 504621;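 active = every replicate shows inhibition above about 80%, whatever the replicate mean, limit read from the data; inconclusive = mean inhibition reaches the set limit but some replicate falls short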;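 also: 0% = DMSO neutral controls and 100% = 20 µM radicicol positive controls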
PvdQ acylase: blocks Pseudomonas aeruginosa PvdQ acylase activity | purified PvdQ acylase, fluorescence plate reader | inhibition, % at 10 µM | actives 0.063% (n = 340,000); in the data active = inhibition above about 30%, passing the limit was not always enough; inconclusive = no clear call, values can overlap the other calls;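 also: 0% = vehicle neutral wells and 100% = reference inhibitor wells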
T cruzi repl: blocks replication of Trypanosoma cruzi; actives 1.4% (n = 300,000); T. cruzi beta-gal in NIH3T3, luminescence, 90 h; AID 1885; inhibition, % (test concentration not listed);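 active = mean inhibition across valid replicates above about 55%, limit read from the data; inconclusive = mean below that limit but half or more replicates reach it; inactive = mean below it, under half of replicates reach it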;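 also: signal also drops with host cell toxicity which is not excluded here; 0% = plate median of DMSO wells and 100% = zero luminescence signal; higher percent means less beta-gal luminescence so fewer parasites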
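System – NIH/3T3 host cells with β-galactosidase reporter T. cruzi · Doses – single 50 nL compound addition per well in DMSO · Reagent – 5000 T. cruzi trypomastigotes/well · Medium – Low-serum DMEM with 2% FBS · Timing – ≥90 h infection period, 3 h prior cell attachment · Evaluation – parasite load inhibition, % · Technique – GalScreen luminescence, 60 min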
CaV13 ICDI inh: Disruptors of the CACNA1D IQ motif to Ca2+-dependent inactivation inhibitor domain association, primary screening, Förster resonance energy transfer in intact living … | HEK cells, CFP/YFP FRET ICDI-IQ, plate reader, 10 min; percent FRET-ratio fall versus neutral wells | inhibition, % at 12.3 µM | actives 0.098% (n = 340,000);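 active = mean replicate inhibition of at least 30% and at least 1% of replicates passing that level; inconclusive = only one of the two criteria is met; inactive = neither criterion is met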;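 also: 0% = median of the neutral control wells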
* hit, by the source's call; ? = inconclusive; . = no result given. In the library only some 3% were active in any assay of this set; here they are far more common.

SMILES | Glyco luc inh | HSF-1 act | PfHsp90 yeast 2 | PvdQ acylase | T cruzi repl | CaV13 ICDI inh
C[C@H](CO)N1C[C@H](C)[C@@H](CN(C)S(=O)(=O)c2ccc(C#N)cc2)OCc2cn(nn2)CCCC1=O | 1 | . | . | . | . | -5
Cc1cc(Cl)c2oc(C(=O)N3CCN(c4ccncc4)CC3)c(C)c2c1 | -4 | -8 | 4 | 7 | 61* | -10
CCC(C)c1ccccc1NC(=O)c1cc(C)no1 (centres undefined) | 0 | 59* | 14 | 7 | 6 | -3
Cc1ccc2c(c1)S/C(=C\c1cccc[n+]1C)N2CCO | 1 | -3 | -20 | -12 | 46 | -3
Cc1cc2c(nc1C)CCCN2Cc1ccccn1 | . | . | . | . | . | -7
CN(C)CCN1CCN(C2CN(Cc3ccccc3)S(=O)(=O)C2)CC1 (centres undefined) | 2 | . | . | . | . | -6
Cc1ccccc1S(=O)(=O)NC(=O)C1(C)CCN1C(=O)CC1CCCC1 (centres undefined) | 1 | . | . | . | . | -6
CCCCCCCCCCCCCCCC[N+](C)(C)CC | -15 | -6 | 108* | 7 | 35 | -5
CCOc1ccc(N2C(=O)/C(=C\c3ccccc3OC)S(=O)(=O)C2c2cccc([N+](=O)[O-])c2)cc1 (centres undefined) | 3 | 10 | 110* | -4 | 2 | -7
COc1ccccc1N(C(=O)c1ccncc1)c1nc(-c2ccc([N+](=O)[O-])cc2)cs1 | -5 | -12 | -66 | -8 | 62* | 0
Cc1ccn2c(C(=O)N/N=C\c3ccccc3[N+](=O)[O-])c(C)nc2c1 | -3 | 78* | -4 | -3 | 9 | -6
COc1cccc(-c2nnc(-c3ccco3)o2)c1 | -12 | 74* | -15 | 13 | -3 | -3
Cc1ccc(-c2nc3ccc([N+](=O)[O-])cc3[nH]2)cc1 | -15 | 61* | 13 | 0 | -10 | 4
COCCn1c(-c2ccc(OC)cc2)cnc1N | 4 | 37 | 15 | -9 | -6 | .
O=C(NCc1ccccc1)C(c1ccc(C(F)(F)F)cc1)n1c(=O)c(-c2cc3ccccc3[nH]2)nc2ccccc21 (centres undefined) | . | . | . | . | . | -17
Cc1cc(C(=O)N/N=C/c2cc(Br)cc(Br)c2OC(=O)c2cccc(F)c2)n[nH]1 | -2 | -12 | -32 | -8 | 65* | -11
COCc1[nH]nc2c1C(c1ccc(Br)cc1)N(Cc1ccccc1)C2=O (centres undefined) | . | . | . | . | . | -4
N#C/C(=C\c1cccc([N+](=O)[O-])c1)C(=O)NCc1ccc(Cl)cc1 | 7 | . | 105* | -13 | . | -3
CCN(c1ccccc1)S(=O)(=O)c1ccc(OC)c(NC(=O)CNCCc2ccccc2)c1 | -3 | 21 | 6 | -1 | 58* | -5
CN(C)CCCNCCNC(=O)/C=N\O | 3 | 6 | 5 | -3 | -3 | -6
O=C1NC(Cc2ccccc2)c2nc3cc(F)ccc3c(=O)n2-c2ccccc21 (centres undefined) | . | . | . | . | . | -11
CC1CCCN(c2nc(NCc3ccco3)nc(N)c2[N+](=O)[O-])C1 (centres undefined) | -2 | 7 | -1 | -6 | -10 | -3
Cc1ccc(C(=O)N/C(=C\c2ccc(-c3ccc(Cl)cc3)o2)C(=O)NCCCN(C)C)cc1 | -3 | 0 | 16 | -5 | 56* | -4
Cc1sc2ncnc(N3CCC(C(=O)Nc4nc(-c5cccs5)cs4)CC3)c2c1C | -10 | -55 | . | -2 | 64* | -15
NC(=O)c1ccccc1N/C=C/C(=O)c1ccc(Cl)cc1Cl | -12 | 66* | -2 | 6 | 5 | .
SMILES | Glyco luc inh | HSF-1 act | PfHsp90 yeast 2 | PvdQ acylase | T cruzi repl | CaV13 ICDI inh
N#CC(c1c(Cl)cccc1N1CCCCC1)N1CCCCC1 (centres undefined) | . | . | . | . | . | -12
Clc1ccc(NCc2cccnc2)c(Cl)c1 | 1 | 31 | 4 | 13 | -1 | -4
O=C(OC1CCCCC1)c1cc2ccccc2oc1=O | 0 | 52* | -21 | 4 | -3 | -19
CC(=O)c1sc(N/N=C\c2ccccc2O)nc1C | 2 | 56* | -1 | 9 | 12 | -4
Brc1ccc2nc(-c3ccc(CN4CCC(c5nc6ccccc6[nH]5)CC4)cc3)c(-c3ccccc3)nc2c1 | . | . | . | . | . | -13
O=C(NCC1CCCC(CNC(=O)Nc2ccc(Cl)cn2)C1)Nc1ccc(Cl)cn1 (centres undefined) | -4 | 56* | -30 | -13 | 60* | -7
COc1ccc(NC(=O)c2cc(C3CCCCN3S(=O)(=O)c3cn(C)cn3)on2)c(C)c1 (centres undefined) | -1 | . | . | . | . | -6
Cc1cccc(C)c1NC(=O)CSc1nnc(Cn2nnc(-c3ccccc3)n2)n1-c1ccccc1 | -2 | 74* | . | -11 | 19 | -5
O=C(Nc1cccc2cccnc12)c1csc(COCCO)n1 | 1 | . | . | . | . | .
CN(C)CCNC(=O)c1cccc2nc3cccc(F)c3nc12 | -5 | . | -2 | 15 | . | -5
CC(C)(C)c1ccc(C#C[C@@H]2C=C[C@H](O)[C@@H](COC(=O)Nc3ccccc3)O2)cc1 | . | . | . | . | . | -4
O=C1Nc2ccccc2/C1=C/c1cccnc1 | 7 | -1 | 11 | 7 | -29 | 0
Cc1ccc(/C=N/NC(=O)c2cccc(S(=O)(=O)Nc3ccccc3Cl)c2)o1 | 1 | 66* | 31 | -6 | -5 | -3
O=C(Cn1ncc(Cl)c(Cl)c1=O)N1CCc2ccccc21 | -22 | 29 | 35 | -16 | 82* | -7
CC(C)[C@@H](NC(=O)OC(C)(C)C)c1cc(C(=O)c2c(-c3ccccc3)[nH]c3ccccc23)c(N)s1 | . | . | . | . | . | -9
CCOC(=O)C(C(=O)OCC)c1cc(Br)c2noc3c2c1C(=O)c1ccccc1-3 | 17 | 52* | 19 | -3 | 65* | .
O=C(Nc1ccon1)C12CC3CC(C1)CC(n1cnc([N+](=O)[O-])n1)(C3)C2 | 1 | -10 | . | -2 | 59* | -5
O=C(COC(=O)c1n[nH]c2ccccc12)NC1CCCCC1 | 0 | . | 3 | 7 | . | -6
N#Cc1ncc(Cc2ccccc2)nc1C#N | 8 | 97* | 2 | -11 | 24 | -6
COCCN(CCOC)C(=O)[C@@H](Cc1ccccc1)NC(=O)[C@H]1O[C@@H](n2ccc(N)nc2=O)[C@H](O)[C@@H]1O | . | . | . | . | . | -4
C=CCn1c(O)c(N=Nc2ccccc2O)c2ccccc21 | 0 | . | 195* | -18 | . | -10
Cc1[nH]c2ccccc2c1C(=O)c1c(N)[nH]c(C(=O)c2ccccc2)c1-c1ccc(Cl)cc1 | . | . | . | . | . | -6
Nc1cc(-c2ccco2)no1 | 3 | 72* | -11 | -16 | -30 | .
